Test results taken from ChEMBL document CHEMBL3822397, “Synthesis and bioevaluation of novel benzodipyranone derivatives as P-glycoprotein inhibitors for multidrug resistance reversal agents” (Eur J Med Chem, 2016).
The source made the active and inactive calls. The rule behind the calls is not given here.

Columns and labels:
[1] = target: T1, ATP-dependent translocase ABCB1 (Homo sapiens, UniProt P08183); assay: Inhibition of full length human ABCB1 expressed in Flp-In-293 cells assessed as potentiation of doxorubicin-induced cytotoxicity at 10 uM after 72 hrs by SRB assay relative to control; format: cell-based
T1 sequence (P08183 whole entry): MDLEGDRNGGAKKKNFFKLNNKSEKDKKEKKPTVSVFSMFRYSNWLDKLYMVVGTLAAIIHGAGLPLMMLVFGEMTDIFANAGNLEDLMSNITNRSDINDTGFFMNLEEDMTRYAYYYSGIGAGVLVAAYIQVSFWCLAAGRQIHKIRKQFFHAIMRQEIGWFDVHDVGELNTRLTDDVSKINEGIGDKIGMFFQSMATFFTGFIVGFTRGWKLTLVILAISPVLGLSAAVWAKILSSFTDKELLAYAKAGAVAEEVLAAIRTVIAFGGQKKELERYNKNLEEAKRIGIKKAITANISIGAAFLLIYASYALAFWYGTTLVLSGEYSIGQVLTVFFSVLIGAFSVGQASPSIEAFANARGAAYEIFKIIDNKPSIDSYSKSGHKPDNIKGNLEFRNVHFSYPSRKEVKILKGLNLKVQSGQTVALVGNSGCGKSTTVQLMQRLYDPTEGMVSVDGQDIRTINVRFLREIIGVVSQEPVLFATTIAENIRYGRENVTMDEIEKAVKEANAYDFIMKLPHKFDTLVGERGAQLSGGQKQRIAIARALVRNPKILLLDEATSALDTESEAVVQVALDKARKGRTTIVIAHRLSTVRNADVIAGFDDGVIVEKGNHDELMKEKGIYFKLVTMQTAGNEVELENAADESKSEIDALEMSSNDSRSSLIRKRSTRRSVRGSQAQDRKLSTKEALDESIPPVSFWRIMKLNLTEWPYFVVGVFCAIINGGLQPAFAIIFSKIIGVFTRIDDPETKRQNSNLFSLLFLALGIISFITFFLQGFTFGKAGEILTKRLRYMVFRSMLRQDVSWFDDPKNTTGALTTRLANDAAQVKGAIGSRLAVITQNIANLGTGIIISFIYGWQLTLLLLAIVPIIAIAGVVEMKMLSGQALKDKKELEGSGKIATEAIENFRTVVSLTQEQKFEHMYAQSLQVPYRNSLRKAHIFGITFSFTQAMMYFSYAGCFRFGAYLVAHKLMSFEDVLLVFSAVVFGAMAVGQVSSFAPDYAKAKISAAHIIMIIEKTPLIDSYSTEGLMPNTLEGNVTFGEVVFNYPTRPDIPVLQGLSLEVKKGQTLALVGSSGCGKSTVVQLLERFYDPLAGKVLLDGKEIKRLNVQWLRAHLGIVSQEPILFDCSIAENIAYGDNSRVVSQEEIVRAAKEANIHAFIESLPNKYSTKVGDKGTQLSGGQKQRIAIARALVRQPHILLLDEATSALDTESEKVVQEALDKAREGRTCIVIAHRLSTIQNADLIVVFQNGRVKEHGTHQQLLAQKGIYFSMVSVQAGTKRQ

HEK293 [2] = assay: Potentiation of doxorubicin-induced cytotoxicity in Flp-In-293 cells assessed as reduction in doxorubicin IC50 at 8 uM after 72 hrs by SRB assay relative to control; format: functional, Homo sapiens
[3] = target: T1, ATP-dependent translocase ABCB1; assay: Inhibition of full length human ABCB1 expressed in Flp-In-293 cells assessed as potentiation of paclitaxel-induced cytotoxicity at 8 uM after 72 hrs by SRB assay relative to control; format: cell-based
[4] = target: T1, ATP-dependent translocase ABCB1; assay: Inhibition of full length human ABCB1 expressed in Flp-In-293 cells assessed as potentiation of vincristine-induced cytotoxicity at 10 uM after 72 hrs by SRB assay relative to control; format: cell-based
[5] = target: T1, ATP-dependent translocase ABCB1; assay: Inhibition of full length human ABCB1 expressed in Flp-In-293 cells at 2.5 uM incubated for 30 mins by calcein-AM uptake assay relative to control; format: cell-based; conditions: 0.5 h
HEK293 [6] = assay: Potentiation of paclitaxel-induced cytotoxicity in Flp-In-293 cells assessed as reduction in paclitaxel IC50 at 10 uM after 72 hrs by SRB assay relative to control; format: functional, Homo sapiens
HEK293 [7] = assay: Downregulation of ABCB1 mRNA expression in Flp-In-293 cells transfected with full length human ABCB1 at 5 uM after 72 hrs by RT-PCR analysis; format: functional, cell-based
Summary of the method: (§1)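 ABCB1 mRNA measured after treating ABCB1/Flp-In-293 cells with test compounds for 72 hr. Data given as mean ± SE of three experiments, each in triplicate.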

HEK293 [8] = assay: Effect on ABCB1 mRNA expression in Flp-In-293 cells at 5 uM after 72 hrs by RT-PCR analysis; format: ADME, cell-based; conditions: human, flp-in-293, 72 h; summary of the method: as §1
HEK293 [9] = assay: Potentiation of paclitaxel-induced cytotoxicity in Flp-In-293 cells assessed as reduction in paclitaxel IC50 at 8 uM after 72 hrs by SRB assay relative to control; format: functional, Homo sapiens
[10] = target: T1, ATP-dependent translocase ABCB1; assay: Inhibition of full length human ABCB1 expressed in Flp-In-293 cells assessed as potentiation of vincristine-induced cytotoxicity at 8 uM after 72 hrs by SRB assay relative to control; format: cell-based
[11] = target: T1, ATP-dependent translocase ABCB1; assay: Inhibition of full length human ABCB1 expressed in Flp-In-293 cells assessed as potentiation of doxorubicin-induced cytotoxicity at 8 uM after 72 hrs by SRB assay relative to control; format: cell-based
[12] = target: T1, ATP-dependent translocase ABCB1; assay: Inhibition of full length human ABCB1 expressed in Flp-In-293 cells at 5 uM incubated for 30 mins by calcein-AM uptake assay relative to control; format: cell-based; conditions: 0.5 h
HEK293 [13] = assay: Potentiation of doxorubicin-induced cytotoxicity in Flp-In-293 cells assessed as reduction in doxorubicin IC50 at 10 uM after 72 hrs by SRB assay relative to control; format: functional, Homo sapiens
[14] = target: T1, ATP-dependent translocase ABCB1; assay: Inhibition of full length human ABCB1 expressed in Flp-In-293 cells assessed as potentiation of paclitaxel-induced cytotoxicity at 10 uM after 72 hrs by SRB assay relative to control; format: cell-based
HEK293 [15] = assay: Potentiation of vincristine-induced cytotoxicity in Flp-In-293 cells assessed as reduction in vincristine IC50 at 8 uM after 72 hrs by SRB assay relative to control; format: functional, Homo sapiens
HEK293 [16] = assay: Potentiation of vincristine-induced cytotoxicity in Flp-In-293 cells assessed as reduction in vincristine IC50 at 10 uM after 72 hrs by SRB assay relative to control; format: functional, Homo sapiens
[17] = target: T1, ATP-dependent translocase ABCB1; assay: Inhibition of ABCB1 in human KBVIN cells assessed as potentiation of paclitaxel-induced cytotoxicity at 10 uM after 72 hrs by SRB assay relative to control; format: cell-based
[18] = Potentiation of paclitaxel-induced cytotoxicity in human HeLaS3 assessed as reduction in paclitaxel IC50 at 8 uM after 72 hrs by SRB assay relative to control; format: functional, HeLa S3
[19] = target: T1, ATP-dependent translocase ABCB1; assay: Inhibition of ABCB1 in human KBVIN cells assessed as potentiation of vincristine-induced cytotoxicity at 10 uM after 72 hrs by SRB assay relative to control; format: cell-based
[20] = Potentiation of paclitaxel-induced cytotoxicity in human HeLaS3 assessed as reduction in paclitaxel IC50 at 10 uM after 72 hrs by SRB assay relative to control; format: functional, HeLa S3
[21] = target: T1, ATP-dependent translocase ABCB1; assay: Inhibition of ABCB1 in human KBVIN cells assessed as potentiation of vincristine-induced cytotoxicity at 8 uM after 72 hrs by SRB assay relative to control; format: cell-based
[22] = target: T1, ATP-dependent translocase ABCB1; assay: Inhibition of ABCB1 in human KBVIN cells assessed as potentiation of paclitaxel-induced cytotoxicity at 8 uM after 72 hrs by SRB assay relative to control; format: cell-based
[23] = Potentiation of vincristine-induced cytotoxicity in human HeLaS3 assessed as reduction in vincristine IC50 at 8 uM after 72 hrs by SRB assay relative to control; format: functional, HeLa S3
[24] = Potentiation of vincristine-induced cytotoxicity in human HeLaS3 assessed as reduction in vincristine IC50 at 10 uM after 72 hrs by SRB assay relative to control; format: functional, HeLa S3

Q: Which results are given for `COc1ccc(-c2coc3c(c(O)cc4occ(-c5ccc(OC)cc5)c(=O)c43)c2=O)cc1`?
A: fold change (FC) [1]: 1.7; fold change (FC) (HEK293 [2]): 0.9; fold change (FC) [3]: 2.1; fold change (FC) [4]: 1.6; fold change (FC) [5]: 1.54; fold change (FC) (HEK293 [6]): 4.2; Activity (HEK293 [7]): inactive; Activity (HEK293 [8]): Non-toxic; fold change (FC) (HEK293 [9]): 2.7; fold change (FC) [10]: 1.4; fold change (FC) [11]: 1.6; fold change (FC) [12]: 1.84; fold change (FC) (HEK293 [13]): 2.1; fold change (FC) [14]: 8.2; fold change (FC) (HEK293 [15]): 6.6; fold change (FC) (HEK293 [16]): 7.1

Q: What does the source list for `Cc1cccc(-c2coc3c(c(O)cc4occ(-c5cccc(C)c5)c(=O)c43)c2=O)c1`?
A: fold change (FC) [1]: 1.6; fold change (FC) [17]: 23.1; fold change (FC) [18]: 1.1; fold change (FC) (HEK293 [2]): 1.2; fold change (FC) [19]: 29.7; fold change (FC) [3]: 10.8; fold change (FC) [4]: 21; fold change (FC) [20]: 1.4; fold change (FC) [5]: 1.58; fold change (FC) (HEK293 [6]): 1.8; Activity (HEK293 [7]): Active; fold change (FC) (HEK293 [9]): 1.5; fold change (FC) [10]: 15.6; fold change (FC) [21]: 7.4; fold change (FC) [11]: 1.4; fold change (FC) [12]: 2.05; fold change (FC) (HEK293 [13]): 1.6; fold change (FC) [14]: 16.1; fold change (FC) (HEK293 [15]): 7.8; fold change (FC) [22]: 19; fold change (FC) [23]: 4.7; fold change (FC) [24]: 8.8; fold change (FC) (HEK293 [16]): 9.1
